Test results reported in ChEMBL document CHEMBL4152258, “Identification of chalcone-based antileishmanial agents targeting trypanothione reductase” (Eur J Med Chem, 2018).
Calls of active or inactive are those of the source. The calls are words filed in the database; no cut-off is given here.

Tests used:
Leishmania donovani [1] = experiment: Antileishmanial activity against promastigote stage of Leishmania donovani MHOM/NP/02/BPK282/0c14 assessed as parasite growth inhibition up to 40 uM after 72 hrs by Alamar blue assay; format: functional, organism-based
Outline: (§1)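 Late log/stationary promastigotes were seeded at 10^6/mL in HOMEM with 20% FBS and exposed to compounds at 40–1.6 µM for 72 h at 26 °C, from 8 mM DMSO stocks. AlamarBlue was then added for 24 h at 26 °C, and absorbance was read at 550 and 630 nm. Runs were in duplicate. IC50/72h is the mean of two independent determinations.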

[2] = Selectivity index, ratio of CC50 for human THP1 cells to IC50 for Leishmania donovani MHOM/NP/02/BPK282/0c14; format: toxicity; conditions: THP-1 cells, read-out: Ratio CC50/IC50
Outline: (§2)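 Selectivity index calculated as CC50/72h in Vero (16) or THP-1 (17) cells divided by IC50/72h against L. donovani promastigotes.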

Leishmania donovani [3] = experiment: Antileishmanial activity against promastigote stage of Leishmania donovani MHOM/NP/02/BPK282/0c14 assessed as parasite growth inhibition after 72 hrs by Alamar blue assay; format: functional, organism-based; conditions: MHOM/NP/02/BPK282/0c14, 72 h; outline: as §1
[4] = Selectivity index, ratio of CC50 for African green monkey Vero cells to IC50 for Leishmania donovani MHOM/NP/02/BPK282/0c14; format: toxicity; conditions: read-out: Ratio CC50/IC50; outline: as §2
[5] = Cytotoxicity against human THP1 cells after 72 hrs by Alamar blue assay; format: cell-based; conditions: THP-1 cells
Outline: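 THP-1 cells were seeded at 10^5 cells/mL in RPMI-1640 with 10% FBS and adhered with 0.1 µM PMA, then exposed to compounds for 72 h at 37 °C, 5% CO2. AlamarBlue was added for 24 h at 37 °C, with absorbance read at 550 and 630 nm. Duplicates. CC50/72h determined.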

[6] = Cytotoxicity against African green monkey Vero cells after 72 hrs by Alamar blue assay; format: cell-based; conditions: chlorocebus sabaeus
Outline: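 Vero cells were seeded at 10^5/mL in MEM with 10% FBS and exposed to compounds up to 600 µM for 72 h at 37 °C, 5% CO2. AlamarBlue was added for 24 h at 37 °C, with absorbance read at 550 and 630 nm. Duplicates. CC50/72h determined.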

[7] = Safety index, ratio of test compound CC50 to amphotericin B CC50 for human THP1 cells; format: ADME, cell-based; conditions: THP-1 cells
[8] = Ratio of IC50 for amastigote stage of Leishmania donovani MHOM/NP/02/BPK282/0c14 to Ki for Leishmania spp. trypanothione reductase
[9] = Binding affinity to Leishmania spp. trypanothione reductase by surface plasmon resonance analysis; parameters: species or system Leishmania sp.
Outline: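 Recombinant L. infantum TR was amine-coupled to ~2000 RU on a carboxyl sensor chip. Analytes in HBS pH 7.4 + 1% DMSO were given as FastStep serial doubling injections from 1.56 to 100 µM, followed by dissociation after 100 s. A protein-free surface served as control. Sensorgrams are averages of three experiments. KD came from Scatchard plots and a global 1:1 binding fit.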

[10] = Safety index, ratio of test compound CC50 to amphotericin B CC50 for African green monkey Vero cells; format: ADME, cell-based; conditions: chlorocebus sabaeus
[11] = Ratio of IC50 for promastigote stage of Leishmania donovani MHOM/NP/02/BPK282/0c14 to Ki for Leishmania spp. trypanothione reductase
Leishmania major = experiment: Antileishmanial activity against promastigote stage of Leishmania major MHOM/SU/73/5-ASKH assessed as parasite growth inhibition after 72 hrs by Alamar blue assay; format: functional, organism-based; outline: as §1
Leishmania donovani [12] = experiment: Antileishmanial activity against amastigote stage of Leishmania donovani MHOM/NP/02/BPK282/0c14 infected in human THP1 cells assessed as parasite growth inhibition after 72 hrs by Giemsa staining-based assay; format: functional, organism-based; conditions: MHOM/NP/02/BPK282/0c14, THP-1, 72 h
Outline: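 THP-1 cells at 10^5 cells/mL differentiated with 0.1 µM PMA for 48 h at 37 °C, 5% CO2, then infected with stationary-phase promastigotes. After 24 h, compounds were added at 40–1.5 µM for 72 h. Wells were Giemsa-stained, and the infectivity index (% infected macrophages × mean amastigotes per macrophage) was counted on ≥100 cells in duplicate cultures. IC50/72h determined.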

[13] = Competitive inhibition of Leishmania spp. trypanothione reductase in presence of 75 to 400 uM TS2 by Dixon plot analysis; parameters: species or system Leishmania sp.
Outline: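 Recombinant L. infantum TR at 40 nM was equilibrated for 2 min at 25 °C with TS2 (75–400 µM) and inhibitor (30 nM–1 µM). The reaction was started with 40 µM NADPH, and NADPH oxidation was followed as A340 decrease (ε 6,222 M−1 cm−1). A Dixon plot was built by linear regression of reciprocal fitted rates against inhibitor concentration.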

Leishmania tropica = experiment: Antileishmanial activity against promastigote stage of Leishmania tropica MHOM/SU/74/K27 assessed as parasite growth inhibition after 72 hrs by Alamar blue assay; format: functional, organism-based; conditions: MHOM/SU/74/K27, 72 h; outline: as §1
Leishmania infantum = experiment: Antileishmanial activity against promastigote stage of Leishmania infantum MHOM/TN/80/IPT1 assessed as parasite growth inhibition after 72 hrs by Alamar blue assay; format: functional, organism-based; conditions: MHOM/TN/80/IPT1, 72 h; outline: as §1
Leishmania sp. = experiment: Potency index, ratio of Sb3+ Ki to test compound Ki for Leishmania spp. trypanothione reductase

SMILES | growth inhibition (GI) (Leishmania donovani [1]) | selectivity ratio [2] | IC50 (Leishmania donovani [3]) [µM] | selectivity ratio [4] | CC50 at 72 h [5] [µM] | CC50 at 72 h [6] [µM] | also measured
COc1cc(OCC=C(C)C)ccc1C(=O)/C=C/c1ccc(F)cc1 | inactive |  |  |  |  |  | 
COc1cc(OCC=C(C)C)ccc1C(=O)/C=C/c1ccncc1 |  | 1.5 | 10.5 | 1.5 | 16 | 16 | 
COc1cc(OCC=C(C)C)ccc1C(=O)/C=C/c1cccnc1 |  | 3.8 | 10.5 | 2 | 40 | 22 | 
C#CCOc1ccc(C(=O)/C=C/c2ccc(OC)c(OC)c2)c(OCC#C)c1 | inactive |  |  |  |  |  | 
CC(C)=CCOc1ccc(C(=O)/C=C/c2cccnc2)c(O)c1 |  | 11.8 | 8.5 | 24.7 | 100 | 210 | 
C#CCOc1ccc(C(=O)/C=C/c2cc(OC)c(OC)c(OC)c2)c(OC)c1 | inactive |  |  |  |  |  | 
C#CCOc1ccc(C(=O)/C=C/c2ccc(Br)cc2)c(OC)c1 |  | 4.6 | 21.5 | 4.6 | 100 | 100 | 
C[C@@H]1[C@H](O)[C@@H](C)/C=C/C=C/C=C/C=C/C=C/C=C/C=C/[C@H](O[C@@H]2O[C@H](C)[C@@H](O)[C@H](N)[C@@H]2O)C[C@@H]2O[C@](O)(C[C@@H](O)C[C@@H](O)[C@H](O)CC[C@@H](O)C[C@@H](O)CC(=O)O[C@H]1C)C[C@H](O)[C@H]2C(=O)O [AMPHOTERICIN B] |  | 666 | 0.3 | 666 | 200 | 200 | 
COc1cc(OCC=C(C)C)ccc1C(=O)/C=C/c1ccccc1 |  | 3.3 | 15 | 3.3 | 50 | 50 | 
CC(C)=CCOc1ccc(C(=O)/C=C/c2ccncc2)c(O)c1 |  | 3.2 | 5 | 8 | 16 | 40 | 
COc1cc(OCC=C(C)C)ccc1C(=O)/C=C/c1cc(OC)c(OC)c(OC)c1 |  | 2.3 | 11 | 3.6 | 25 | 40 | 
C#CCOc1ccc(C(=O)/C=C/c2ccncc2)c(OC)c1 |  | 4 | 4 | 5 | 16 | 20 | 
C#CCOc1ccc(C(=O)/C=C/c2cccnc2)c(OCC#C)c1 |  | 3.8 | 4 | 1.5 | 15 | 6 | 
COc1cc(OCC=C(C)C)ccc1C(=O)/C=C/c1ccc(NC(C)=O)cc1 | inactive |  |  |  |  |  | 
C#CCOc1ccc(C(=O)/C=C/c2cc(OC)c(OC)c(OC)c2)c(OCC#C)c1 | inactive |  |  |  |  |  | 
CC(=O)Oc1cc(OCC=C(C)C)ccc1C(=O)/C=C/c1ccccc1 | inactive |  |  |  |  |  | 

SMILES | growth inhibition (GI) (Leishmania donovani [1]) | selectivity ratio [2] | IC50 (Leishmania donovani [3]) [µM] | selectivity ratio [4] | CC50 at 72 h [5] [µM] | CC50 at 72 h [6] [µM] | also measured
C#CCOc1ccc(C(=O)/C=C/c2cccnc2)c(OC)c1 |  | 1.7 | 9.5 | 1.6 | 16 | 15 | 
C#CCOc1ccc(C(=O)/C=C/c2cccnc2)c(O)c1 |  | 1.4 | 17.5 | 2.3 | 25 | 40 | 
C#CCOc1ccc(C(=O)/C=C/c2ccc(OC)c(OC)c2)c(OC)c1 | inactive |  |  |  |  |  | 
CC(C)=CCOc1ccc(C(=O)/C=C/c2ccccc2)c(O)c1 | inactive |  |  |  |  |  | 
C#CCOc1ccc(C(=O)/C=C/c2ccc(OC)cc2)c(OCC#C)c1 | inactive |  |  |  |  |  | 
C#CCOc1ccc(C(=O)/C=C/c2ccc([N+](=O)[O-])cc2)c(OC)c1 | inactive |  |  |  |  |  | 
C#CCOc1ccc(C(=O)/C=C/c2ccc(Br)cc2)c(OCC#C)c1 |  | 1.6 | 15 | 28 | 25 | 420 | 
CC(C)=CCOc1ccc(C(=O)/C=C/c2ccccc2)c(OCC=C(C)C)c1 | inactive |  |  |  |  |  | 
COc1cc(OCC=C(C)C)ccc1C(=O)/C=C/c1ccc(Br)cc1 |  | 6.3 | 16 | 37.5 | 100 | 600 | 
C#CCOc1ccc(C(=O)/C=C/c2ccncc2)c(OCC#C)c1 |  | 1.6 | 7 | 1.4 | 11 | 10 | 
COc1cc(OCC=C(C)C)ccc1C(=O)/C=C/c1ccc([N+](=O)[O-])cc1 |  | 200 | 3 | 200 | 600 | 600 | selectivity ratio [7]: 3; Ratio [8]: 30; Kd [9]: 0.6 µM; selectivity ratio [10]: 3; Ratio [11]: 6; IC50 (Leishmania major): 3.3 µM; IC50 (Leishmania donovani [12]): 14 µM; Ki [13]: 0.45 µM; IC50 (Leishmania tropica): 5.2 µM; IC50 (Leishmania infantum): 1.6 µM; Ratio Ki (Leishmania sp.): 3
C#CCOc1ccc(C(=O)/C=C/c2ccc(F)cc2)c(OCC#C)c1 |  | 48 | 12.5 | 48 | 600 | 600 | selectivity ratio [7]: 3; Kd [9]: 2.4 µM; selectivity ratio [10]: 3; IC50 (Leishmania major): 10 µM; IC50 (Leishmania donovani [12]): 4.5 µM; IC50 (Leishmania tropica): 13 µM; IC50 (Leishmania infantum): 1.6 µM
COc1ccc(/C=C/C(=O)c2ccc(OCC=C(C)C)cc2OC)cc1OC | inactive |  |  |  |  |  | 
C#CCOc1ccc(C(=O)/C=C/c2ccc([N+](=O)[O-])cc2)c(OCC#C)c1 | inactive |  |  |  |  |  | 
COc1cc(OCC=C(C)C)ccc1C(=O)/C=C/c1ccco1 | inactive |  |  |  |  |  | 
COc1ccc(/C=C/C(=O)c2ccc(OCC=C(C)C)cc2OC)cc1 | inactive |  |  |  |  |  | 
